Sampled rows, rich in hits. Any-hit rate of the full collection: about 3.5%.
Yeast lifespan up = extends the lifespan of yeast | AID 775 | inhibition of the nicotinamide effect, % at 10 µM | S. cerevisiae growth with nicotinamide, OD615; deaD strain in restrictive glucose medium | 130,000 tested, 0.68% active;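 active means inhibition above a set limit, placed 3 SD over the median of all compounds, cut at about 26% in these data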;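 further: 0% = nicotinamide-treated wells and 100% = cells grown without nicotinamide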
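assay system = DeaD-strain S. cerevisiae | measured by = absorbance at 615 nm | probe or stimulus = nicotinamide 1.5 mM | buffer or medium = CSMM-D glucose medium, restrictive | times = 48 h at 30 °C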
b-catenin transl = alters nuclear translocation of beta-catenin in HeLa cells; nuclear translocation activity, % at 5 µM; immunofluorescence imaging; 190,000 tested, 0.3% active;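 active means nuclear translocation activity above 50% at 5 µM, with a well cell count of 50 or more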;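 further: per-cell ratio of nuclear to cytoplasmic median beta-catenin stain intensity; plate controls were DMSO negative control for no effect and GSK-3 inhibitor IX positive control for full effect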
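Read-out: Nuclear/cytoplasmic beta-catenin signal ratio, % activation | Assay system: Human HeLa cell line | Times: 24 h compound exposure at 37°C, 5% CO2 | Signal: Fluorescence imaging of beta-catenin antibody stain plus DAPI | Dosing: 5 µM primary, 0.02–20 µM confirmation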
RAM inhibit = inhibitors of the yeast RAM network. S. cerevisiae dse1pr::URA3 reporter, 5-FOA growth OD615, 2 d; analog-sensitive cbk1-as2 kinase mutant strain. inhibition, % at 50 µM. 190,000 tested, 1.8% active;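 active means inhibition above a set limit, 3 SD over mean compound inhibition, cut at about 8.4% in these data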;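 further: 0% = DMSO-only wells with no growth and 100% = 10 µM 1-NA-PP1 full growth; inhibition rescues growth on 5-FOA so higher OD means more RAM inhibition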
MT stabilizer = stabilizes microtubules in HeLa cells | HeLa tubulin immunostaining HCS, 24 h; share of cells brighter than vehicle mean+2SD | % tubulin-high responders, % at 10 µM | 200,000 tested, 0.83% active;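 active means plate Z-score above 3 for both tubulin-high and condensed-nucleus cell shares, with cell loss under 80%, at 10 µM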;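 further: anti alpha tubulin signal scored within the nucleus-defined area of each cell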
Efa HMGR inh = blocks class II HMG-CoA reductase of Enterococcus faecalis. purified E. faecalis HMGR, NADPH absorbance 340 nm kinetic. inhibition, % at 10 µM. 190,000 tested, 0.41% active. AID 1066;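 active means inhibition above a set limit, the median over all tested compounds plus 3 SD, cut at about 9.5% in these data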;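 further: enzyme runs in reverse so mevalonate oxidation gives rising NADPH absorbance; 0% = complete reaction with DMSO and 100% = background rate lacking mevalonate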
Yeast growth inh = reduces growth of yeast BB579 in restrictive medium | 140,000 tested, 0.51% active | S. cerevisiae BB579 growth, OD615, 48 h | AID 804 | inhibition, % at 10 µM;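 active means inhibition above a set limit, 3 SD over the mean compound inhibition, cut at about 44% in these data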
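System: Saccharomyces cerevisiae DeaD strain BB579, replicative lifespan model yeast | Buffer or medium: Restrictive glucose-based CSMM-D medium | Times: 4 h preincubation and 48 h exposure at 30 °C | Detection: OD615 turbidity measurement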
An asterisk follows results filed as active; . = no result shown.

SMILES | Yeast lifespan up | b-catenin transl | RAM inhibit | MT stabilizer | Efa HMGR inh | Yeast growth inh
COc1cccc(O[C@@H]2O[C@@H]3COC(C)(C)O[C@H]3[C@H](O)[C@H]2NC(C)=O)c1 | . | 1 | 5 | 3 | 10* | -29
Cc1ccc(OCCSCc2nnc(NC(=O)Nc3cccc(Cl)c3)s2)cc1 | 6 | 1 | 8.4* | 3 | -1 | -4
O=C(NCC(=O)N(c1cccnc1)C(C(=O)NC1CCCC1)c1ccc(F)cc1)c1ccco1 (stereo not drawn) | . | 3 | 3 | 2 | -4 | .
CC(NC(=O)Cc1cccs1)c1ccccc1 (stereo not drawn) | . | -2 | 0 | 2 | -3 | .
COc1ccc(N(CCC#N)C(=O)/C(C#N)=C\c2cccs2)cc1 | . | -1 | . | . | . | .
CC(C)c1ccc(/C=N/NC(=O)c2ccccc2Cl)cc1 | . | -1 | 1 | 23* | -4 | .
Cc1ccc(C(=O)Nc2nc(C)c(C(=O)Nc3ccc4c(c3)CCC4)s2)cc1 | -2 | 183* | 6 | 3 | -1 | -7
NC(=O)c1c(NC(=O)CSc2nnc(-c3ccco3)n2-c2ccccc2)sc2c1CCC2 | -16 | 0 | 3 | 23* | 1 | -42
CCCOc1ccc(OCCn2nc(C(=O)O)c3ccccc3c2=O)cc1 | . | -2 | 9.6* | 2 | -2 | .
Cc1csc2nc3cc(C(N)=O)ccc3c(=O)n12 | . | -1 | . | . | . | .
O=[N+]([O-])c1ccc(CSc2nc3ccccc3[nH]2)cc1 | -4 | -1 | 3 | 3 | -6 | -22
Cc1cc(C)cc(N=Cc2[nH]c3ccc(Br)c(Cl)c3c2O)c1 | -1 | -1 | 0 | 31* | 1 | -9
Cc1ccc2nc(C3CCCN(C(=S)Nc4cccc(C)c4C)C3)[nH]c2c1 (stereo not drawn) | -23 | 0 | 1 | 29* | -2 | -35
COc1cccc(/C=N/NC(=O)Cn2cnc3c2c(=O)n(C)c(=O)n3C)c1 | . | -1 | . | . | . | .
Cn1c(CCc2ccccc2)n[nH]c1=S | . | 1 | 3 | 2 | -4 | .
Cc1cc(SCC(=O)OCC(=O)NC(C)c2ccccc2)c(C)cc1Br (stereo not drawn) | 1 | -2 | 10* | 4 | -1 | -3
CC(=O)c1c(OC(=O)c2ccccc2)c2ccccc2n1C | -5 | 1 | 8.4* | 3 | 1 | -31
O=C(OCCN1C(=O)c2cccc3c(N4CCOCC4)ccc(c23)C1=O)c1ccc(Cl)cc1Cl | 6 | 80* | 5 | 16* | 0 | -34
O=C(O)c1cc2ccc3ccccc3c2oc1=O | . | 0 | -2 | 3 | 1 | 64*
c1ccc(-c2nc3nonc3nc2-c2ccccc2)cc1 | -21 | 0 | 4 | 7 | -7 | 70*
C/C(=N/O)c1ccccn1 | . | -1 | 1 | 3 | -2 | .
Cc1cccc(COCC(Cc2ccccc2)N2CCN(C(=O)c3cc(Cl)cc(Cl)c3)CCC2=O)c1 (stereo not drawn) | 12 | . | 11* | 2 | -7 | -46
Cc1cc(NS(=O)(=O)c2ccc(NC(=O)C(C)Oc3ccc4c(C)cc(=O)oc4c3)cc2)no1 (stereo not drawn) | 17 | 2 | 10* | 2 | -4 | -40
O=S(=O)(NCCSc1ccc(Cl)cc1)c1ccc2c(c1)OCCO2 | 6 | -1 | 7 | 2 | 5 | -10
CC(C)C(=O)N(c1ccc2oc(=O)sc2c1)S(=O)(=O)c1ccccc1 | 0 | 3 | 11* | 2 | -2 | -42
SMILES | Yeast lifespan up | b-catenin transl | RAM inhibit | MT stabilizer | Efa HMGR inh | Yeast growth inh
COc1ccc(NCc2nc3ccccc3n2CCOc2ccccc2)cc1 | 56* | -2 | 0 | 2 | -2 | 22
CCOC(=O)c1c(-c2cccc([N+](=O)[O-])c2)csc1NC(=O)C1CC1 | -14 | 2 | 6 | 3 | -4 | -45
O=C(NCc1ccc(Cl)s1)c1cc(COc2c(F)cccc2F)on1 | . | 0 | 9.1* | 1 | -4 | .
O=C(CC(=O)c1cc(Cl)ccc1O)c1ccccc1 | -12 | 1 | 2 | 2 | -1 | 82*
COC(=O)COc1cccc(NC(=O)c2cccc(C)c2)c1 | . | 0 | 0 | 3 | 2 | .
CN(C)CCCNC(NC(=O)/C=C/c1ccccc1)C(Cl)(Cl)Cl (stereo not drawn) | . | 0 | . | . | . | .

Assay outcomes deposited in PubChem by several laboratories.
